Only some compounds are listed: those with a hit (about 1.6% of all), similar ones and a draw of the others.
Pf gametocyte: inhibitors of late stage P. falciparum gametocyte viability; P. falciparum stage V gametocytes, ATP luminescence, 24 h; inhibition, % at 10.9 µM; hit rate 0.065% among 150,000; AID 743093;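 active means inhibition above the mean plus 3 SD of compounds within the control limits, set per campaign, cut at about 38% in these data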;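 further: 0% = DMSO wells and 100% = medium only without gametocytes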
Mdm2 ligase inh: blocks human Mdm2 ubiquitin ligase activity. Q00987. cell-based MDM2 ubiquitination luciferase reporter, 2 h; 0 = plate control, 100 = twice control, blank-subtracted. signal enhancement, % at 5 µM. hit rate 0.11% among 210,000. AID 1230;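 active means signal enhancement of 30% or more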;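 further: luminescence tracks abundance of the self-degrading MDM2-luciferase fusion protein; higher signal means inhibition of MDM2 E3 ligase activity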
Target sequence (Q00987 whole entry, looked up, the tested form may be a part): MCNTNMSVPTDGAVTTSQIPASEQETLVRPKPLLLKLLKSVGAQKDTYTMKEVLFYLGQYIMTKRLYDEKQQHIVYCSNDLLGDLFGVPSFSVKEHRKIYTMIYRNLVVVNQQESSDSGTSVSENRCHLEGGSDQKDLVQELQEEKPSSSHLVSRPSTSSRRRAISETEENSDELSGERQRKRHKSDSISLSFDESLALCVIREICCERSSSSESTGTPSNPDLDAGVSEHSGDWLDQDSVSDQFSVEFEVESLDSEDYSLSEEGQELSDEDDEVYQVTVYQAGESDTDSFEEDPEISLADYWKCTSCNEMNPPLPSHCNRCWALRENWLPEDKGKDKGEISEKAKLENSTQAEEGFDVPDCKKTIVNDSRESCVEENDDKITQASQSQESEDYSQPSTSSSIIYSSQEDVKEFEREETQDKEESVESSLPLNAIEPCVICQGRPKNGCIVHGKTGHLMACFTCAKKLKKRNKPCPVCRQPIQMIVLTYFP
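Timing – 2 h compound exposure at 37 °C · Assay system – mammalian cells stably expressing self-ubiquitinating, self-degrading MDM2 E3–luciferase fusion · Amount – 2000 cells seeded into each well · Measure – % luminescence enhancement versus blank-corrected plate control mean · Measured by – SteadyLite luminescence, 15 min reagent step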
Wee1 stabilizer: blocks degradation of human Wee1 kinase; AID 1321; reporter increase, % at 5 µM; hit rate 1.2% among 220,000; HeLa Luc-Wee1K328M stability, luciferase luminescence; 100% = proteasome inhibitor MG132 effect;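 active means activation above the mean of all tested compounds plus 3 SD, set per screening run, cut at about 8.8% in these data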;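 further: cells exposed to compound for 20 h before luminescence read; 0% = DMSO alone and 100% = MG132 at 30 µM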
L929 necroptosis: blocks zVAD induced death of L929 cells; L929 zVAD necroptosis rescue, ATP luminescence, 24 h; with zVAD 60 µM; viability rescue, % at 10 µM; hit rate 0.38% among 220,000; AID 1377;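 active means activation, scaled between plate controls, above about 75%, limit read from the data; inactive means activation under that limit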;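 further: 0% = zVAD with DMSO and 100% = DMSO alone without zVAD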
TNF necrop inh: inhibitors of TNF-alpha induced necroptosis in Jurkat FADD-/- cells | hit rate 0.068% among 220,000 | AID 463075 | Jurkat FADD-/- TNF necroptosis rescue, ATP luminescence, 24 h; 0 = TNF only, 100 = no-TNF cells | activation (protection from cell death), % at 10 µM;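 active means activation, meaning protection from cell death, of at least 50% relative to plate controls; inactive means activation below 50%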;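 further: necroptosis triggered by 40 ng/mL TNF-alpha added together with compound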
Wee1 degr conf: human Wee1 degradation inhibition, confirmation | shares compounds with Wee1 stabilizer | HeLa Luc-Wee1K328M degradation, luminescence; vehicle 0%, proteasome-blocked wells 100% | activation, % at 5 µM | hit rate 4% among 1,100 | AID 1410; in the data active means activation above about 8.9%
An asterisk follows results filed as active; . = no result shown.

SMILES | Pf gametocyte | Mdm2 ligase inh | Wee1 stabilizer | L929 necroptosis | TNF necrop inh | Wee1 degr conf
CCNS(=O)(=O)c1ccc(NS(=O)(=O)c2cc(C)ccc2C)cc1 | -2 | -15 | 13* | -1 | -1 | 0
O=C(NC1CCCc2ccccc21)c1cn2ccccc2n1 (centres undefined) | -16 | -6 | -3 | 0 | 2 | .
COc1ccc(-c2cc(=O)c3c(O)c(OC)c(O)cc3o2)cc1 | . | -46 | 3 | 1 | -4 | .
CC(C)C(=O)Nc1nnc(SCC(=O)NCc2ccc3c(c2)OCO3)s1 | . | 1 | 12* | 1 | 1 | 1
COC(=O)c1cccc(Nc2ncnc3sccc23)c1 | 12 | -6 | 14* | 1 | -1 | 0
CCc1c(C)[nH]n(-c2nc(-c3ccccc3)cs2)c1=O | -6 | . | -3 | 0 | 0 | .
COc1cc(C(C)=O)ccc1OC(=O)c1cc2cccc(OC)c2oc1=O | -21 | -6 | 53* | 18 | 1 | 3
O=C(CNC(=O)c1ccncc1)N/N=C/c1ccc(O)cc1O | 5 | -14 | 13* | 0 | 0 | 2
Cn1c(CNc2ccc(Cl)cc2)nc2ccccc21 | -1 | 1 | 13* | 0 | -1 | 8
N#Cc1ccccc1NC(=O)COC(=O)COc1ccccc1[N+](=O)[O-] | -24 | -1 | 1 | 2 | 1 | .
Cc1ccc2nc(N(CCCN(C)C)C(=O)c3cc4ccccc4oc3=O)sc2c1 | . | -3 | 15* | 0 | 5 | -2
O=C(Nc1cccnc1)c1cc(F)cc(F)c1 | 9 | -30 | 0 | 0 | -1 | .
COc1ccc(NC(=O)COc2ccc(C(=O)NC3CCCc4ccccc43)cc2OC)cc1 (centres undefined) | -26 | -5 | 16* | 3 | 1 | 3
Cc1cc(/C=C2\SC(=S)NC2=O)c(C)n1-c1ccccc1 | 0 | -29 | 15* | 1 | -1 | 4
CCc1cc(-c2[nH]ncc2-c2ccc3c(c2)OCO3)c(O)cc1O | . | . | -2 | 67 | -5 | .
N/C(=N\OC(=O)Cc1ccc(-c2ccccc2)cc1)c1ccccn1 | . | -21 | 0 | 0 | 0 | .
CCCC(=O)Nc1cccc(NC(=O)c2ccc3c(c2)OCO3)c1 | . | -8 | 0 | 0 | -1 | .
O=C(Nc1ccc2c(c1)OCCO2)Nc1ccc2c(c1)OCO2 | . | -62 | 3 | 1 | -2 | .
COC(=O)c1ccccc1NC(=O)Cn1c(CCC(=O)O)ccc1-c1cccs1 | . | -4 | 17* | 0 | -1 | 7
CCN(C(=O)CSc1nnc(C)n1Cc1ccccc1)C1CCS(=O)(=O)C1 (centres undefined) | . | -19 | 13* | -1 | 0 | 0
O=C(CN1N=C(c2ccccc2)CCC1=O)NCCN1CCc2ccccc2C1 | 12 | . | 13* | 0 | 1 | 1
CCN1c2ccccc2-c2nc3ccccc3n2C1c1cccnc1 (centres undefined) | . | -5 | 1 | 0 | -5 | .
CCCc1ccc(C(=O)Cn2nc(C(=O)O)c3ccccc3c2=O)cc1 | -8 | -12 | 11* | 1 | 1 | 2
C(=N\n1cnc2ccccc21)/c1cccnc1 | -1 | -12 | 3 | 8 | 1 | .
COC(=O)c1c(-c2ccc(F)cc2)csc1NC(=O)c1ccco1 | . | -10 | 6 | 0 | 0 | .
SMILES | Pf gametocyte | Mdm2 ligase inh | Wee1 stabilizer | L929 necroptosis | TNF necrop inh | Wee1 degr conf
Nc1nnc(-c2ccc(Cl)cc2)s1 | . | -8 | 11* | 0 | -3 | 5
CCN(CC)c1ccc(/C=N/NC(=O)c2ccco2)cc1 | . | -23 | 20* | 0 | -5 | 13*
O=C(CCCCn1c(=O)c2ccccc2n(Cc2ccccc2)c1=O)NC1CCN(Cc2ccccc2)CC1 | 6 | -5 | 11* | -1 | 0 | 0
Cn1c(=O)c2c(O)c(C=NCc3ccccc3)c(=O)n(C)c2n(C)c1=O | 11 | 12 | 0 | 1 | 2 | .
COc1cccc(C2=CC(c3cccc(OC)c3OC)n3nnnc3N2)c1 (centres undefined) | . | 7 | 11* | 1 | -12 | 12*
O=[N+]([O-])c1ccc(Sc2cccc3cccnc23)c([N+](=O)[O-])c1 | . | 16 | 16* | 2 | -7 | -2
CC(C)NC(=O)/C(=N\O)c1ccccc1 | . | -9 | 0 | 0 | 0 | .
O=C(CN1C(=O)NC(CCc2ccccc2)C1=O)NC1CC1 (centres undefined) | 4 | -36 | 11* | 0 | 2 | .
Cc1nnc(SCC(=O)NCc2ccc(F)cc2)[nH]c1=O | -25 | 8 | 11* | 1 | 0 | 2
CCN(CC)CC(=O)Nc1ccc2c(c1)N(C(=O)CN(CC)CC)c1ccccc1CC2 | -3 | -10 | 3 | 0 | 1 | .
COc1ccc2c(COC(=O)CC3Sc4ccccc4NC3=O)cc(=O)oc2c1 (centres undefined) | . | 2 | 11* | 0 | 3 | 1
CC(C)(CO)CNC(=O)c1ccc2nc(Cc3cccc(Cl)c3)oc2c1 | -2 | . | . | . | . | .
COc1ccc(CC(=O)O/N=C(\N)c2ccccn2)cc1 | 5 | -9 | 16* | 2 | 2 | 4
CN(Cc1ccccc1F)c1nc(-c2cccs2)nc2ccccc12 | 0 | -3 | 14* | 1 | 1 | 4
C=C(C)COc1ccc(-c2[nH]ncc2Oc2ccc(OC)cc2)c(O)c1 | 1 | -6 | 18* | 1 | -1 | 4
COc1ccccc1NC(=O)C(C)Nc1ccc(C)c(Cl)c1 (centres undefined) | 10 | -7 | -4 | 1 | 0 | .
CCNC(=O)CN1C(=O)NC(CCc2ccccc2)C1=O (centres undefined) | 19 | -21 | 2 | 0 | -1 | .
CCN(C(=O)COC(=O)/C=C/c1cnc2ccccc2n1)C1CCS(=O)(=O)C1 (centres undefined) | -10 | 3 | 0 | 4 | 2 | .
C(=C\c1nnc2c3ccccc3ncn12)/c1ccccc1 | -13 | -34 | 12* | 4 | -3 | 8
Cc1cc(C)cc(NC(=S)NC2CC3CCCC(C2)N3C2CCCC2)c1 (centres undefined) | -24 | -3 | 1 | -1 | -1 | .
COc1ccc(CCNC(=O)C(C)Sc2ccccc2)cc1OC (centres undefined) | . | -12 | -1 | 0 | -3 | .
CC(=O)Nc1ccc(C(=O)OCC(=O)Nc2ccccc2Sc2ccccc2)cc1 | -19 | 2 | 1 | 2 | -2 | .
Cc1cccc(-n2c(SCC(=O)O)nc3sc4c(c3c2=O)CCC4)c1 | -2 | 5 | 13* | 0 | 1 | 0
O=C(NC(=S)Nc1ccc2[nH]ncc2c1)c1ccccc1 | . | 2 | 6 | 0 | -10 | .
CCCN1Cc2cccc(C(=O)Nc3ccc(C)cc3)c2C1=O | . | -11 | 0 | 0 | 1 | .
Cc1ccccc1CC1(CO)CCCN(Cc2ccn[nH]2)C1 (centres undefined) | -29 | 3 | -1 | 1 | 1 | .
Cn1nc(C(=O)Nc2cccc(C(F)(F)F)c2)ccc1=O | . | -4 | 11* | 0 | -2 | 1
CC(=O)N1CCN(c2ccc(NCc3ccc(F)cc3)cc2)CC1 | . | -19 | 1 | 1 | -1 | .

Source: PubChem BioAssay (several laboratories)
